Tested on: Fibroblast
Assay: Multiplex assay against human fibroblast
Assay type: toxicity, cell-based
Outline: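 Cells stained live at seeding with Hoechst33342, BioTracker Green Microtubule Cytoskeleton Dye, MitoTracker Red and Annexin V Alexa Fluor 680 were imaged on a CQ1 microscope at 37°C and 5% CO2 after compound addition. Their classification by CellPathfinder machine-learning gating ran from Hoechst high-intensity objects versus normal cells, to healthy, pyknosed or fragmented nuclei among normal cells, to mitotic or apoptotic among pyknosed cells. Tubulin, mitochondrial-mass and membrane-permeability phenotypes are per cents of healthy-nucleus cells.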

[1] = 12 h, 1 µM, compound concentration 1 uM, replicate 1
[2] = 12 h, 1 µM, compound concentration 1 uM, replicate 2
[3] = 12 h, 10 µM, compound concentration 10 uM, replicate 1
[4] = 12 h, 10 µM, compound concentration 10 uM, replicate 2
[5] = 24 h, 1 µM, compound concentration 1 uM, replicate 1
[6] = 24 h, 1 µM, compound concentration 1 uM, replicate 2
[7] = 24 h, 10 µM, compound concentration 10 uM, replicate 1
[8] = 24 h, 10 µM, compound concentration 10 uM, replicate 2
[9] = 48 h, 1 µM, compound concentration 1 uM, replicate 1
[10] = 48 h, 1 µM, compound concentration 1 uM, replicate 2
[11] = 48 h, 10 µM, compound concentration 10 uM, replicate 1
[12] = 48 h, 10 µM, compound concentration 10 uM, replicate 2

SMILES: Cc1cc(O)c(-c2ccc([C@@H](C)CN(C)C)cc2)c2c1[nH]c(=O)c1sccc12
- Population Apoptotic (%) [1]: 59%
- Population Fragmented Nuclei (%) [1]: 12%
- Population Healthy Nuclei (%) [1]: 67%
- Population Hoechst High Intensity Objects (%) [1]: 7%
- Population Membrane Permeable-Phenotype (%) [1]: 1%
- Population Mitochondria Different-Phenotype (%) [1]: 17%
- Population Mitotic Cells (%) [1]: 40%
- Population Normal (%) [1]: 92%
- Population Pyknosed Nuclei (%) [1]: 20%
- Population Tubulin-Different-Phenotype (%) [1]: 44%
- Total Cell Count [1]: 145
- Population Apoptotic (%) [2]: 50%
- Population Fragmented Nuclei (%) [2]: 22%
- Population Healthy Nuclei (%) [2]: 56%
- Population Hoechst High Intensity Objects (%) [2]: 2%
- Population Membrane Permeable-Phenotype (%) [2]: 4%
- Population Mitochondria Different-Phenotype (%) [2]: 12%
- Population Mitotic Cells (%) [2]: 50%
- Population Normal (%) [2]: 97%
- Population Pyknosed Nuclei (%) [2]: 21%
- Population Tubulin-Different-Phenotype (%) [2]: 52%
- Total Cell Count [2]: 115
- Population Apoptotic (%) [3]: 69%
- Population Fragmented Nuclei (%) [3]: 19%
- Population Healthy Nuclei (%) [3]: 63%
- Population Hoechst High Intensity Objects (%) [3]: 6%
- Population Membrane Permeable-Phenotype (%) [3]: 0%
- Population Mitochondria Different-Phenotype (%) [3]: 40%
- Population Mitotic Cells (%) [3]: 30%
- Population Normal (%) [3]: 93%
- Population Pyknosed Nuclei (%) [3]: 16%
- Population Tubulin-Different-Phenotype (%) [3]: 90%
- Total Cell Count [3]: 146
- Population Apoptotic (%) [4]: 70%
- Population Fragmented Nuclei (%) [4]: 28%
- Population Healthy Nuclei (%) [4]: 55%
- Population Hoechst High Intensity Objects (%) [4]: 5%
- Population Membrane Permeable-Phenotype (%) [4]: 2%
- Population Mitochondria Different-Phenotype (%) [4]: 19%
- Population Normal (%) [4]: 94%
- Population Pyknosed Nuclei (%) [4]: 15%
- Population Tubulin-Different-Phenotype (%) [4]: 80%
- Total Cell Count [4]: 137
- Population Apoptotic (%) [5]: 45%
- Population Fragmented Nuclei (%) [5]: 11%
- Population Healthy Nuclei (%) [5]: 66%
- Population Hoechst High Intensity Objects (%) [5]: 7%
- Population Membrane Permeable-Phenotype (%) [5]: 0%
- Population Mitochondria Different-Phenotype (%) [5]: 27%
- Population Mitotic Cells (%) [5]: 54%
- Population Normal (%) [5]: 92%
- Population Pyknosed Nuclei (%) [5]: 21%
- Population Tubulin-Different-Phenotype (%) [5]: 73%
- Total Cell Count [5]: 119
- Population Apoptotic (%) [6]: 52%
- Population Fragmented Nuclei (%) [6]: 28%
- Population Healthy Nuclei (%) [6]: 54%
- Population Hoechst High Intensity Objects (%) [6]: 9%
- Population Membrane Permeable-Phenotype (%) [6]: 1%
- Population Mitochondria Different-Phenotype (%) [6]: 10%
- Population Mitotic Cells (%) [6]: 47%
- Population Normal (%) [6]: 90%
- Population Pyknosed Nuclei (%) [6]: 16%
- Population Tubulin-Different-Phenotype (%) [6]: 56%
- Total Cell Count [6]: 111
- Population Apoptotic (%) [7]: 66%
- Population Fragmented Nuclei (%) [7]: 11%
- Population Healthy Nuclei (%) [7]: 65%
- Population Hoechst High Intensity Objects (%) [7]: 3%
- Population Membrane Permeable-Phenotype (%) [7]: 0%
- Population Mitochondria Different-Phenotype (%) [7]: 42%
- Population Mitotic Cells (%) [7]: 33%
- Population Normal (%) [7]: 96%
- Population Pyknosed Nuclei (%) [7]: 22%
- Population Tubulin-Different-Phenotype (%) [7]: 87%
- Total Cell Count [7]: 122
- Population Apoptotic (%) [8]: 57%
- Population Fragmented Nuclei (%) [8]: 30%
- Population Healthy Nuclei (%) [8]: 51%
- Population Hoechst High Intensity Objects (%) [8]: 8%
- Population Membrane Permeable-Phenotype (%) [8]: 3%
- Population Mitochondria Different-Phenotype (%) [8]: 34%
- Population Mitotic Cells (%) [8]: 42%
- Population Normal (%) [8]: 91%
- Population Pyknosed Nuclei (%) [8]: 18%
- Population Tubulin-Different-Phenotype (%) [8]: 81%
- Total Cell Count [8]: 124
- Population Apoptotic (%) [9]: 70%
- Population Fragmented Nuclei (%) [9]: 19%
- Population Healthy Nuclei (%) [9]: 55%
- Population Hoechst High Intensity Objects (%) [9]: 7%
- Population Membrane Permeable-Phenotype (%) [9]: 1%
- Population Mitochondria Different-Phenotype (%) [9]: 26%
- Population Mitotic Cells (%) [9]: 29%
- Population Normal (%) [9]: 92%
- Population Pyknosed Nuclei (%) [9]: 24%
- Population Tubulin-Different-Phenotype (%) [9]: 70%
- Total Cell Count [9]: 118
- Population Apoptotic (%) [10]: 57%
- Population Fragmented Nuclei (%) [10]: 31%
- Population Healthy Nuclei (%) [10]: 48%
- Population Hoechst High Intensity Objects (%) [10]: 9%
- Population Membrane Permeable-Phenotype (%) [10]: 2%
- Population Mitochondria Different-Phenotype (%) [10]: 20%
- Population Mitotic Cells (%) [10]: 42%
- Population Normal (%) [10]: 90%
- Population Pyknosed Nuclei (%) [10]: 20%
- Population Tubulin-Different-Phenotype (%) [10]: 62%
- Total Cell Count [10]: 103
- Population Apoptotic (%) [11]: 70%
- Population Fragmented Nuclei (%) [11]: 17%
- Population Healthy Nuclei (%) [11]: 53%
- Population Hoechst High Intensity Objects (%) [11]: 10%
- Population Membrane Permeable-Phenotype (%) [11]: 0%
- Population Mitochondria Different-Phenotype (%) [11]: 53%
- Population Mitotic Cells (%) [11]: 29%
- Population Normal (%) [11]: 89%
- Population Pyknosed Nuclei (%) [11]: 29%
- Population Tubulin-Different-Phenotype (%) [11]: 89%
- Total Cell Count [11]: 117
- Population Apoptotic (%) [12]: 71%
- Population Fragmented Nuclei (%) [12]: 39%
- Population Healthy Nuclei (%) [12]: 43%
- Population Hoechst High Intensity Objects (%) [12]: 7%
- Population Mitochondria Different-Phenotype (%) [12]: 30%
- Population Mitotic Cells (%) [12]: 28%
- Population Normal (%) [12]: 92%
- Population Pyknosed Nuclei (%) [12]: 16%
- Population Tubulin-Different-Phenotype (%) [12]: 85%
- Total Cell Count [12]: 136
